# RAD52 inh – blocks human RAD52 DNA annealing; AID 651710; actives 0.46% (n = 360,000); recombinant RAD52 DNA annealing, FRET fluorescence; P43351; inhibition, % at 18.7 µM;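 active = every replicate showing at least 50% inhibition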
# Glyco luc inh – N-linked glycosylation inhibition. actives 0.23% (n = 360,000). AID 588692. reporter increase, % at 12.5 µM. D54 ERlucT glycosylation luciferase reporter, 24 h; percent of 100 nM tunicamycin response;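 active = mean luciferase reporter signal, scaled so untreated is 0 and the glycosylation-blocking control 100, at or above a set limit in every replicate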;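 note: luciferase carries N-glycosylation sites so blocking glycosylation raises the light; 0% = median of neutral control wells and 100% = median of 100 nM tunicamycin wells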
# RAD54 inh – blocks human RAD54 Holliday junction branch migration; AID 602329; inhibition, % at 10.4 µM; FAM/BHQ fluorescence; actives 0.14% (n = 360,000);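 active = mean normalized replicate activity at least 40 and at least half of replicates scoring 40 or more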;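 note: 0% = median of neutral control wells and 100% = median of positive control wells; inhibitors cause a drop in the FAM fluorescence signal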
# FN deposition inh – fibronectin deposition inhibition | inhibition, % at 12.6 µM | actives 0.086% (n = 350,000) | AID 743247 | AH1F fibroblasts, Alexa488-fibronectin deposition fluorescence, overnight;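 active = mean inhibition across replicates of 30% or more, regardless of how many single replicates reach that level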;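 note: positive control wells lacked labelled fibronectin entirely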
#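 material = AH1F fibroblast monolayer depositing Alexa488-labelled fibronectin into matrix | amount = 10000 AH1F cells/well | buffer or medium = DMEM plus 2% serum, read in PBS | incubation = 1 h cell adhesion before compound, then overnight fibronectin incubation | detection = fluorescence at 485 nm excitation, 525 nm emission | evaluation = percent inhibition as loss of matrix-bound fibronectin fluorescence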
# CaV13 FRET inh – Disruptors of the CACNA1D IQ motif to Ca2+-dependent inactivation inhibitor domain association, primary screening, Förster resonance energy transfer in intact living …. HEK cells, CFP/YFP FRET ICDI-IQ, plate reader, 10 min; percent FRET-ratio fall versus neutral wells. AID 743397. actives 0.098% (n = 340,000). inhibition, % at 12.3 µM;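 active = mean replicate inhibition of at least 30% and at least 1% of replicates passing that level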;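 note: 0% = median of the neutral control wells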
# Starred values were filed as active, the others as inactive; . = no result given; ! = not active in a repeat. Shown are actives, neighbours in structure and some others; about 0.7% of the full set was active somewhere.
SMILES,RAD52 inh,Glyco luc inh,RAD54 inh,FN deposition inh,CaV13 FRET inh
CC(=O)Nc1cccc(-c2ccnc3c2CC(C(=O)NCc2cccc(Cl)c2)O3)c1 (stereo not drawn),-19,19,1,5,45*
O=C(Nc1cc(F)ccc1F)N1CC(=O)N2[C@H](CO)[C@@H](c3ccc(-c4ccccc4)cc3)[C@@H]2C1,-5,.,.,.,.
O=C(CN1CCCCC1)Nc1ccccc1,.,0,0,-35,-4
C[C@H](CO)N1C[C@H](C)[C@H](CN(C)C(=O)NC2CCCCC2)Oc2ccc(NC(=O)Cc3ccccc3)cc2C1=O,24,.,-6,-4,.
Cc1ccc(/C=C(/NC(=O)c2ccccc2)C(=O)NCCc2c[nH]c3ccccc23)o1,.,2,-8,.,-5
C[C@H](CO)N1C[C@H](C)[C@@H](CN(C)C(=O)CN(C)C)Oc2cc(C#Cc3ccc(F)cc3)ccc2S1(=O)=O,52*,.,3,-1,.
COc1cccc(-c2ccc3c(c2)[C@H]2[C@H](CCN2C(=O)Nc2ccccc2OC)[C@H](CO)N3C)c1,51*,.,10,-22,.
CCOC(=O)c1cc(-c2ccccc2)sc1NC(=O)CSc1nnc(N)s1,-9,3,.,-5,96*
C[C@H]1CN([C@@H](C)CO)C(=O)c2cccc(NC(=O)Nc3ccc4c(c3)OCO4)c2O[C@@H]1CN(C)C,0,.,6,.,.
C[C@@H]1CCCCO[C@H](CN(C)Cc2ccccc2)[C@H](C)CN([C@@H](C)CO)C(=O)c2cc(NC(=O)Nc3ccc(F)cc3)ccc2O1,53*,.,5,.,.
CCOC(=O)C1=C(c2ccccc2)NC(=O)NC1c1ccc(O)c(OCC)c1 (stereo not drawn),-10,-1,-10,-3,-2
COc1cccc(C2=NOC(C(=O)NCc3ccco3)C2)c1 (stereo not drawn),.,29*,13,2,-4
O=C(Nc1ccc(F)cc1)N1[C@@H]2CNC[C@H]1C2c1ccc(-c2ccccc2)cc1 (stereo partly drawn),55*!,.,.,-3,.
COc1cc(NC(=O)c2ccccc2OCc2ccccc2)cc(OC)c1OC,3,28*,5,4,-19
CC(C)OCCCNC(=O)c1cc2c(=O)n(C)c3ccccc3c2n1C,-14,4,3,0,-2
CC(C)OCCCn1c(=N)c(C(N)=S)cc2c(=O)n3ccccc3nc21,.,-2,30,-13,45*
Cc1ccc(C(=O)N/C(=C/c2cccs2)C(=O)NCCc2c[nH]c3ccccc23)cc1,-11,55*,-11,0,-20
COc1ccc(S(=O)(=O)N[C@H]2CC[C@H](CC(=O)NCc3ccccc3F)O[C@H]2CO)cc1,-10,.,3,.,.
O=C(C[C@H]1CC[C@@H]2[C@H](COC[C@H](O)CN2S(=O)(=O)c2ccccc2)O1)NCc1ccc(-c2ccccc2)cc1,56*,.,-6,-9,.
COc1ccc(C(=O)C(CN2CCCC2)c2ccccc2)cc1 (stereo not drawn),.,-10,-2,-1,-4
Cc1ccccc1-c1ccc(C2[C@@H]3CN(C(=O)C4CCOCC4)C[C@H]2N3)cc1 (stereo partly drawn),0,.,.,-8,.
CNC[C@H]1Oc2cc(C#Cc3ccc(OC)cc3)ccc2S(=O)(=O)N([C@@H](C)CO)C[C@@H]1C,52*,.,2,9,.
CN(C)C(=O)c1ccc(-c2ccccc2[C@H]2[C@H](C#N)N(C(=O)C3CCCCC3)[C@H]2CO)cc1,-4,.,.,-3,.
NC(=O)CC(NC(=O)Cc1ccc(Cl)cc1)c1ccc(NCCc2ccccc2F)c([N+](=O)[O-])c1 (stereo not drawn),-10,0,-3,-2,-6
CCc1cc(OCCN(C)C)ccc1Cl,-5,2,.,.,-7
SMILES,RAD52 inh,Glyco luc inh,RAD54 inh,FN deposition inh,CaV13 FRET inh
O=C(C[C@H]1CC[C@@H]2[C@H](COC[C@@H](O)CN2S(=O)(=O)c2ccc(F)cc2)O1)NCC1CCCCC1,89*,.,8,-8,.
CCn1c(=N)c(S(=O)(=O)c2ccccc2)cc2c(=O)n3ccccc3nc21,-28,3,.,6,33*
Cc1cc(Br)cc2c(C(=O)Nc3c(C)n(C)n(-c4ccccc4)c3=O)cc(-c3cccs3)nc12,.,41*,.,.,-8
COc1cccc(CNC(=O)CCc2nnc3ccc(NCCCN4CCCC4=O)nn23)c1,1,1,-16,30*,-4
CC(CCc1ccccc1)NC(=O)c1ccc(NC(=O)c2cccc(Br)c2)cc1 (stereo not drawn),.,-4,-2,0,-2
O=C(Cn1ccc([N+](=O)[O-])n1)N1CCCCCC1,-8,0,7,10,115*
O=C(CSc1ncnc2nc[nH]c12)c1ccc([N+](=O)[O-])cc1,3,45*,.,2,-5
C[n+]1cc2c3c(ccc2c2ccc4cc5c(cc4c21)OCO5)OCO3,-12,.,.,52*,-7
Cc1c(NC(=O)c2ccc3nsnc3c2)cccc1[N+](=O)[O-],-4,-1,-3,33*,-3
COc1cccc(-c2nc(N3CCN(c4ccccc4)CC3)c3ccccc3n2)c1O,.,-2,-3,.,.
C[C@@H](NC(=O)c1ncn2c1c(=O)[nH]c1ccc(Br)cc12)c1ccccc1,-7,33*,-5,4,-6
CCCc1cc(C(=O)OC)c(NC(=O)CCC(=O)O)s1,-4,1,.,33*,-5
COc1ccc2c3c(n(C)c2c1)[C@H](CO)NCC31CCN(Cc2ccncc2)CC1,-7,.,.,-3,.
NCCCNCCCCNCCCN,111*,-1,4,.,.
CN(C)CCN(C(=O)c1ccc(S(=O)(=O)N(C)C)cc1)c1nc2cc3c(cc2s1)OCCO3,-5,0,23,2,-4
Cc1cccc(/C=C/C(=O)c2ccc([N+](=O)[O-])o2)c1,-11,1,-7,65*,-7
CCOC(=O)c1c(C)n(C)c2ccc(OCC(O)Cn3c(C)nc4ccccc43)cc12 (stereo not drawn),.,7,-11,-8,.
C=CC(=O)Nc1cccc(N(C)c2ccnc(Nc3ccc(N4CCN(C)CC4)cc3)n2)c1,.,-11,82*,.,.

# From PubChem BioAssay
